Compounds with a hit are over-represented: about 5.8% of the library has one in this group of screens.
14-3-3 Bad PPI: inhibitors of 14-3-3 zeta/Bad binding, primary screen, biochemical, TR-FRET, bovine 14-3-3 zeta; AID 781, 2007; 0.71% of 220,000 active; TR-FRET 14-3-3zeta/Dy647-pBad peptide displacement, 1 h; inhibition, % at 21.7 µM;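 active = inhibition above about 70%, limit read from the data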;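 also: 0% = full 14-3-3 plus peptide FRET controls and 100% = background without 14-3-3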
RBBP9 inhibitor: human RBBP9 inhibitors, primary screen, biochemical, fluorescence polarization, FP-Rh probe, HTS. Serine hydrolase RBBP9 (Homo sapiens), O75884. recombinant RBBP9. inhibition, % at 7.94 µM. 0.2% of 220,000 active. AID 1515, 2009;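 active = inhibition above the campaign mean of all tested compounds plus 3 SD, cut at about 14% in these data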;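 also: plate controls were DMSO wells with RBBP9 for no effect and wells lacking RBBP9 protein for full effect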
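Test system – recombinant human RBBP9 · Input – RBBP9 2.5 µM in dispensing solution, pre-mixing · Medium – Tris buffer pH 8.0, NaCl, Pluronic · Schedule – preincubation 30 min plus labeling 45 min at 25 °C · Measured by – fluorescence polarization · Measure – % inhibition · Controls – DMSO and no-protein wells · Replicates – one well per compound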
ROMK primary: ROMK potassium channel modulators, primary screen, cell-based, thallium flux, MLSMR library. AID 1918, 2009. 2% of 130,000 active. ATP-sensitive inward rectifier potassium channel 1 (Homo sapiens), P48048. Tet-inducible ROMK, thallium flux fluorescence; actives lie on both sides. B-score at 10 µM;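 active = signal ratio slope over the read window, or its plate-corrected B-score, at least 3 SD from the plate mean, either direction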;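 also: B-score of the F/F0 ratio slope over 7 to 12 s after thallium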
NCF1 inh: p47phox/p22phox peptide binding inhibitors, primary screen, biochemical, uHTS, NADPH oxidase regulatory subunit. fluorescence polarization, 2 h. inhibition, % at 24.7 µM. 0.53% of 220,000 active. AID 1274, 2008;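 active = inhibition above about 30%, limit read from the data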;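 also: 0% = p47phox with labelled peptide and 100% = labelled peptide alone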
Target sequence (P14598 whole entry, looked up): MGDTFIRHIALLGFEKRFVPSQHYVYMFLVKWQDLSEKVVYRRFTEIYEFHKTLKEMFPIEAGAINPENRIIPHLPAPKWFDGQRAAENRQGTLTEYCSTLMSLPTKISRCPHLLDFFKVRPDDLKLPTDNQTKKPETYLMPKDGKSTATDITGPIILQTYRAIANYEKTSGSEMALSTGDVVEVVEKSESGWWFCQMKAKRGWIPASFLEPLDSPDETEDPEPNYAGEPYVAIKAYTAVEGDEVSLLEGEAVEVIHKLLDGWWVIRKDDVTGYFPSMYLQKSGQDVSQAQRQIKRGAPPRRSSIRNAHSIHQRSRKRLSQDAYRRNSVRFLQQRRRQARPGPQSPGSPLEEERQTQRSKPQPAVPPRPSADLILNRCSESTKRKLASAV
WT yeast gro inh: growth inhibition of WT strain, primary screen, mitochondrial fusion inhibitor project, WT and mutant strains, chemical genetic. 2.1% of 190,000 active. AID 1362, 2008. mitochondrial fusion phenotypic screen. inhibition, % at 10 µM; in the data active = inhibition above about 58%; tested in S. cerevisiae
KCC2 mod: KCC2 cotransporter modulators, thallium flux, primary screen, cell-based, HEK293 KCC2, FluoZin-2 fluorescence, MLSMR | Solute carrier family 12 member 5 (Homo sapiens), Q9H2X9 | KCC2 cells, thallium flux FluoZin-2 fluorescence | B-score of Tl+ flux slope (higher = more flux/activation; lower = inhibition) at 10 µM | 2.2% of 190,000 active;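 active = thallium flux slope and its plate-corrected score both differing from the plate sample mean at a set confidence after two filtering rounds, in either direction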;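 also: slope of fluorescence scaled to starting intensity during 10 to 20 s after thallium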
ROMK hit retest: ROMK channel modulator hit retest, confirmation, cell-based, thallium flux, duplicate, resupplied hits | AID 1917, 2009 | normalized thallium flux (F/F0 slope) at 10 µM | fluorescence ratio; stronger effect = lower value | 54% of 3,000 active | shares compounds with ROMK primary;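 active = Flux at 10 µM at least 3 SD below or above vehicle control mean in one or both replicates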
Starred values were filed as active, the others as inactive; i = inactive; nt = not tested or not shown.

SMILES	14-3-3 Bad PPI	RBBP9 inhibitor	ROMK primary	NCF1 inh	WT yeast gro inh	KCC2 mod	ROMK hit retest
CCOc1ccc(Br)cc1S(=O)(=O)NCc1ccncc1	7	-8	0.082	-6	8	0.013	nt
COc1ccc(-c2cc3ccccc3n2CC(O)CN2CCC(C)CC2)cc1 (stereo not drawn)	28	4	-2*	-30	3	1.1	0.057*
Cc1ccccc1C(=O)NC(=S)Nc1ccc(N2CCOCC2)cc1	-20	-1	0.56	-5	6	0.11	nt
CCOc1ccc(C(=O)NC(=S)Nc2cccc(S(=O)(=O)NC3=NCCC3)c2)cc1	-14	-2	5.7*	-2	-19	-1.2	0.096
O=C(O)c1ccc(-c2nc(-c3cccc(C(F)(F)F)c3)cs2)cc1	7	-4	3.1*	-6	8	-0.7	0.087
O=C1N/C(=C/c2ccc(N3CCOCC3)o2)C(=O)N1c1ccccc1	-2	-6	-3.4*	-37	6	-1.7	0.049*
O=C(NC1CCCCC1)C(=S)N1CCCC1	1	1	0.23	-5	-8	0.21	nt
CC(C)N(Cc1cn(C)nc1-c1cccc(Cl)c1)CC1CCC(=O)N1 (stereo not drawn)	-4	-9	0.16	1	-24	-0.72	nt
COc1ccc(CCCC(=O)NCc2ccccc2)cc1C	-3	-2	4*	-6	-8	-0.29	0.088
CCN(CC)CCCN(C(=O)c1ccco1)c1nc(-c2ccc(C)cc2)cs1	0	-4	-3.5*	-9	11	0.6	0.057*
CCc1ccc(NC(=S)NC2CCN(Cc3ccccc3)CC2)cc1	6	-1	-2.3	-16	23	-2	nt
CC(O)CNc1nc2ccccc2n1CC(=O)NCC(F)(F)F (stereo not drawn)	-9	-2	0.0065	0	-3	0.15	nt
CC[C@H](C)[C@H](NC(N)=O)C(=O)Nc1ccc(NC(C)=O)cc1	-6	0	nt	-15	nt	0.28	0.082
O=C(CC1(O)C(=O)Nc2ccccc21)c1ccccc1O (stereo not drawn)	1	3	nt	-6	-15	0.73	nt
CC1(C)CN(c2cccc(Br)c2)C1=O	7	-1	2.1*	3	-6	nt	0.073

Screens (PubChem)
